Source: PubChem (Sanford-Burnham Center for Chemical Genomics)
SENP8 block-1: human SENP8 protease inhibitors, primary screen, biochemical, fluorescence, Nedd8 protein substrate, uHTS. inhibition, % at 20 µM. AID 602440, 2012. Sentrin-specific protease 8 (Homo sapiens), Q96LD8. 0.64% of 360,000 active. recombinant SENP8; in the data active means inhibition mostly above about 40%, no sharp cut-off; inactive means mostly below about 27%
Target sequence (Q96LD8 whole entry, looked up): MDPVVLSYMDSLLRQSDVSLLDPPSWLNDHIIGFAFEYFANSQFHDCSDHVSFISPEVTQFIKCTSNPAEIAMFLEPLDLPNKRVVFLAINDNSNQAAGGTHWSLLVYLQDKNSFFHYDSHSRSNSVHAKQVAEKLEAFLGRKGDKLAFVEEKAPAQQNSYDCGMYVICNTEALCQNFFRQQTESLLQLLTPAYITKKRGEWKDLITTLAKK
SENP7 block: SENP7 protease inhibitors, primary screen, biochemical, luminescence, uHTS | Sentrin-specific protease 7 (Homo sapiens), Q9BQF6 | recombinant SENP7, Z-RLRGG-aminoluciferin luminescence, 40 min | inhibition, % at 5 µM | 1.5% of 330,000 active | AID 434973, 2010;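 active means inhibition above about 50% at the single test dose, limit read from the data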
SENP1 FRET inh: human SENP1 catalytic domain inhibitors, primary screen, biochemical, FRET, uHTS; Sentrin-specific protease 1 (Homo sapiens), Q9P0U3; recombinant SENP1 catalytic domain, CyPet-SUMO1-YPet FRET cleavage; inhibition, % at 10 µM; 0.21% of 360,000 active; AID 624204, 2012;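 active means inhibition at least 30% at 10 µM, raw YFP signal under a set limit, fluorescence ratio 0.5 to 1.5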
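Compound: 10 µM single point, 0.5% DMSO; Test system: hSENP1 catalytic domain, recombinant; Timing: 50 min reaction at room temperature; Technique: FRET, CFP and YFP emission; Control set: no-enzyme wells low, DMSO-plus-enzyme wells high control.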
SENP6 inh: SENP6 protease inhibitors, primary screen, biochemical, luminescence, uHTS; Sentrin-specific protease 6 (Homo sapiens), Q9GZR1; Recombinant SENP6 catalytic domain, aminoluciferin luminescence; inhibition, % at 10 µM; 1.8% of 330,000 active; AID 2599, 2010;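 active means inhibition above about 50% at the single tested dose, limit read from the data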
Target sequence (Q9GZR1 628-1112 limits assumed): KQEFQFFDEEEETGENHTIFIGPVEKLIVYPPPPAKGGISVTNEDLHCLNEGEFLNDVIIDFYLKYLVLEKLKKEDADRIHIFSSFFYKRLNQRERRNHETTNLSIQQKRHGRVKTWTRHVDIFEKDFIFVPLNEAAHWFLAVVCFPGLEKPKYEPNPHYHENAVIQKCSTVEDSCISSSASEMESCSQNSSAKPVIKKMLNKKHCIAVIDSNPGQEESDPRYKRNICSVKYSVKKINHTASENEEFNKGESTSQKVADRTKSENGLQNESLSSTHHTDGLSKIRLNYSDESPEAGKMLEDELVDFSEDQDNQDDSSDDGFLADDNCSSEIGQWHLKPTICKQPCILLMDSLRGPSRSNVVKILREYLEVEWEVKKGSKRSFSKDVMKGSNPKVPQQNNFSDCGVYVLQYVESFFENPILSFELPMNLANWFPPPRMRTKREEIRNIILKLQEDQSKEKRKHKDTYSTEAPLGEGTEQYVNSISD
SENP8 block-2: SENP8 protease inhibitors, primary screen, biochemical, luminescence; 1.2% of 330,000 active; inhibition, % at 10 µM; purified SENP8, Z-RLRGG-aminoluciferin cleavage; Sentrin-specific protease 8 (Homo sapiens), Q96LD8; in the data active means inhibition above about 50%
SENP8 confirm: SENP8 protease inhibitors, retest, confirmation, biochemical, luminescence, single concentration. 40% of 6,200 active. AID 488912, 2010. shares compounds with SENP7 block. inhibition, % at 12.5 µM. Recombinant SENP8, Z-RLRGG-aminoluciferin luminescence, 60 min;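 active means mean inhibition across replicates above about 50%, limit read from the data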
SENP6 conf: SENP6 protease inhibitors, confirmation, biochemical, luminescence, single concentration; inhibition, % at 12.5 µM; shares compounds with SENP7 block; recombinant SENP6, Z-RLRGG-aminoluciferin luminescence; 58% of 6,200 active
SENP7 confirm: SENP7 protease inhibitors, retest, confirmation, biochemical, luminescence, single concentration | recombinant SENP7, Z-RLRGG-aminoluciferin luminescence, 40 min | shares compounds with SENP7 block | AID 488917, 2010 | 69% of 6,200 active | inhibition, % at 12.5 µM
Casp3 select: caspase-3 protease inhibitors, confirmation, selectivity assay for SENP inhibitor project, biochemical, single concentration; purified caspase-3, Z-DEVD-aminoluciferin luminescence, 60 min; shares compounds with SENP7 block; 60% of 6,200 active; inhibition, % at 12.5 µM;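 active means mean inhibition above about 50%, limit read from the data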
Luc interf: interferes with luciferase luminescence in SENP counter-screen; shares compounds with SENP7 block; Pre-incubated SENP8/Z-RLRGG-aminoluciferin, luciferase luminescence interference; inhibition, % at 12.5 µM; 39% of 6,200 active; AID 488919;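 active means mean inhibition above about 50% when retested at one dose, limit read from the data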
Numbers stand for hits; – = inactive; · = not tested or not shown. An excerpt weighted towards active compounds, which were near 2.5% of everything screened.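 How the source made its calls, unless noted: active means mean inhibition above about 50% in the one-dose retest (limit read from the data); inactive means the rest.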

SMILES	SENP8 block-1	SENP7 block	SENP1 FRET inh	SENP6 inh	SENP8 block-2	SENP8 confirm	SENP6 conf	SENP7 confirm	Casp3 select	Luc interf
CCc1nc2ccc(C(=O)NCCCN3CCCC3=O)cn2c1N(CC)Cc1cccc(Br)c1	–	·	–	·	·	·	·	·	·	·
Cc1csc2nc(CSc3nc4ccccc4o3)c(Br)n12	–	–	–	56	–	–	–	55	–	–
Cc1cccc(-c2noc(CSc3ccccc3)n2)c1	–	–	–	–	–	·	·	·	·	·
COC(=O)c1ccc(N=Nc2c(C)[nH]n(-c3ccccc3)c2=O)cc1	–	–	–	–	–	·	·	·	·	·
CCCN1C=CC(=C/C=C(\C#N)C(=O)OCC)C=C1	·	–	·	–	–	·	·	·	·	·
CCSc1nn2c(=O)c3ccccc3nc2s1	–	–	–	57.5	–	–	–	70.2	76.1	–
Cc1ccc(F)c(S(=O)(=O)NC(=O)C2(C)CCN2C(=O)Cc2cccs2)c1 (centres undefined)	–	·	–	·	·	·	·	·	·	·
CC(C)c1ccc2oc(-c3ccc(N)cc3)nc2c1	–	93.1	–	94.1	86.3	94.5	94.8	100.2	68.9	93.6
Cc1ccc(NC(=O)CC2C(=O)NC3CCCCC3N2C(=O)c2ccc(F)cc2)cc1C (centres undefined)	–	–	–	54.3	–	–	–	–	–	–
c1ccc(N2CC3CCc4ccccc4C3=N2)cc1 (centres undefined)	–	59	–	57	–	–	51	72	–	–
O=C(c1cc(-c2ccccc2O)on1)N1CCCCCC1	–	–	–	–	–	·	·	·	·	·
COc1ccc(S(=O)(=O)N(C)C[C@@H]2OCCCC[C@H](C)Oc3ccc(NC(=O)Nc4ccc(C(F)(F)F)cc4)cc3C(=O)N([C@H](C)CO)C[C@H]2C)cc1	–	·	–	·	·	·	·	·	·	·
O=C(Nc1ccccc1F)n1ncc2cc(Cl)ccc21	–	–	–	–	–	·	·	·	·	·
CN(C)c1ccc(C=Nc2ccccc2C(N)=O)cc1	–	96.4	–	92.8	89.0	–	89.6	100.8	95.1	–
CC(C)(C)NC(=O)NC(=O)CN1CCN(S(=O)(=O)c2ccc3c(c2)OCCO3)CC1	–	–	–	–	–	·	·	·	·	·
COc1cccc(C(=O)OCC(=O)c2ccc(Br)s2)c1	–	–	–	54.3	–	53.1	–	78.4	–	–
CCOC(=O)c1ccc(Nc2nc(N)c3cc(OC)c(OC)cc3n2)cc1	–	97.1	–	76.2	73.0	66.2	77.7	94.6	58.0	64.5
N#Cc1c(N)n(CCc2ccc(F)cc2)c2nc3ccccc3nc12	–	–	–	62	–	–	–	–	–	–
CC(=O)Nc1nc2ccccc2[nH]1	–	–	–	–	–	·	·	·	·	·
CN1c2ccsc2C(O)=C(C(=S)Nc2ccc(F)c(Cl)c2)S1(=O)=O	–	–	–	61	–	–	–	–	–	–
O=C1c2ccccc2-c2nnc(-c3ccccc3)cc21	–	98.8	–	98.7	95.8	–	–	–	–	–
CC(=O)CSc1nc2cc3c(cc2cc1C#N)OCCO3	–	97.1	–	91.4	95.1	83.5	87.0	58.1	86.0	–
CC(Nc1ccccc1N1CCCCC1)C(=O)N1CCc2ccccc21 (centres undefined)	–	–	–	–	–	·	·	·	·	·
N/C(=N\OC(=O)c1ccco1)c1ccc(Cl)cc1	–	88.2	–	93.5	79.3	–	–	–	–	–
COc1ccccc1/C=C/C=N/Nc1cccc(C(=O)O)c1	–	87	–	98	95	99	100	102	80	98
SMILES	SENP8 block-1	SENP7 block	SENP1 FRET inh	SENP6 inh	SENP8 block-2	SENP8 confirm	SENP6 conf	SENP7 confirm	Casp3 select	Luc interf
CCOC(=O)Cc1ccc(Nc2nc(NCc3cccs3)nc3ccsc23)cc1	–	·	–	·	·	·	·	·	·	·
Cc1ccc(CNC(=O)CS(=O)(=O)c2cn(CC(=O)N3CCOCC3)c3ccccc23)cc1	–	–	–	–	–	·	·	·	·	·
Fc1ccccc1CSc1nnc(-c2ccccc2)o1	–	–	–	54	–	–	–	63	–	–
Cc1ccc(NC(=O)CSc2cn[nH]n2)cc1	–	–	–	–	–	·	·	·	·	·
CC(C)CCNC(=O)C1(C)CCN1Cc1ccc2ccccc2c1 (centres undefined)	–	·	–	·	·	·	·	·	·	·
COc1ccccc1C(=O)N1CCN(C(=O)[C@H]2O[C@@H](n3ccc(N)nc3=O)[C@H](O)[C@@H]2O)CC1	–	·	–	·	·	·	·	·	·	·
CC(CCCN(C)C)C(Cc1ccccc1)c1ccccc1 (centres undefined)	–	–	–	–	–	·	·	·	·	·
COc1ccc2c(c1)CC/C2=N\NC(=O)c1ccccc1	–	–	–	–	–	·	·	·	·	·
CCOc1ccc(NC(=O)Cc2ccccc2)c([N+](=O)[O-])c1	–	–	–	–	–	·	·	·	·	·
CCCc1ccc(OC(=O)c2ccc(O)cc2Cl)cc1	–	–	–	61	66	58	73	90	–	–
CC1(C(=O)Nc2ccc3c(c2)OCCO3)CN(S(C)(=O)=O)CC(=O)N1CCCN1CCOCC1 (centres undefined)	–	·	–	·	·	·	·	·	·	·
N/C(=N\OC(=O)c1ccc(Cl)cc1)c1ccn[nH]1	–	79.0	–	73.0	58.4	80.0	77.1	91.9	87.0	82.9
N#Cc1c(N)n(CCNC(=O)c2ccc(Cl)cc2)c2nc3ccccc3nc12	–	–	–	70	–	–	–	–	–	–
Cc1ccc(C(=O)Nc2ncc3c(Cl)cccc3n2)cc1	–	91	–	88	81	83	93	99	93	52
O=c1[nH]c(=O)n(C(c2ccccc2)(c2ccccc2)c2ccccc2)cc1N(CCO)CCO	–	·	–	·	·	·	·	·	·	·
COc1ccc([C@H]2C[C@H](O)[C@@H](n3cc(-c4ccc(F)cc4)nn3)CN2CC2CCCCC2)cc1	–	·	–	·	·	·	·	·	·	·
COc1ccc2sc(NC(=O)c3ccco3)nc2c1	–	–	–	90	87	87	90	97	91	86
COc1ccccc1Nc1nc(-c2sc(NC(=O)c3ccccc3)nc2C)cs1	–	–	–	–	–	·	·	·	·	·
C(#CC1CCCC1)c1ccc2c(c1)COc1c3ccccc3nn1-2	–	–	–	–	–	·	·	·	·	·
O=c1c2ccccc2nc(/C=C/c2c[nH]c3ccccc23)n1CCO	–	–	–	–	–	·	·	·	·	·
COc1ccc(Cn2c(N)c(C#N)c3nc4ccccc4nc32)cc1	–	–	–	–	–	·	·	·	·	·
